Experimental data reported in PMC8268672 (Bioorganic Chemistry, 2021).
≈ marks a conversion by molar mass, not a printed value. Like-named read-outs stand apart in the source and are kept apart here.

What was measured:
[1] = system: Escherichia coli (ATCC 8739); assay: MIC, broth microdilution; type: cell-based; conditions: ATCC8739, read-out: Minimum inhibitory concentration (MIC), EC
Method in brief: (§1)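 Broth microdilution per CLSI in Mueller-Hinton broth, using two-fold serial dilutions of test compound and reference drugs from 512 to 0.25. Bacterial broth cultures were grown 2-6 h to 0.5 McFarland turbidity, then diluted with sterile solution to the final inoculum. MIC is reported in µg/mL.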

[2] = system: Pseudomonas aeruginosa (MCCB 0035); assay: MIC, broth microdilution; type: cell-based; conditions: read-out: Minimum inhibitory concentration (MIC), PA
Method in brief: as §1

[3] = system: Klebsiella aerogenes (NCIM-2098); assay: MIC, broth microdilution; type: cell-based; conditions: NCIM2098, read-out: Minimum inhibitory concentration (MIC), KA
Method in brief: (§2)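 Antibacterial MICs by CLSI broth microdilution in Mueller-Hinton broth. Test compounds and standard drugs are serially diluted two-fold from 512 to 0.25. The bacterial broth culture is grown 2-6 h to a 0.5 McFarland turbidity, then adjusted with sterile solution to the final inoculum.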

[4] = system: Staphylococcus aureus (ATCC 29213); assay: MIC, broth microdilution; type: cell-based; conditions: ATCC29213, read-out: Minimum inhibitory concentration (MIC), SA
Method in brief: as §2

[5] = system: Bacillus cereus (NCIM-2458); assay: MIC, broth microdilution; type: cell-based; conditions: NCIM2458, read-out: Minimum inhibitory concentration (MIC), BC
Method in brief: as §1

[6] = system: Aspergillus niger (NCIM 2191); assay: MIC, broth microdilution; type: cell-based; conditions: NCIM2191, read-out: Minimum inhibitory concentration (MIC), AN
Method in brief: (§3)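 Antifungal MICs by CLSI broth microdilution in Sabouraud liquid medium. Test compounds and standard drugs are serially diluted two-fold from 512 to 0.25. The fungal broth culture is grown 24 h at 35 °C to a 0.5 McFarland turbidity, then adjusted with sterile solution to the final inoculum.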

[7] = system: Candida albicans (NCIM 2087); assay: MIC, broth microdilution; type: cell-based; conditions: NCIM2087, read-out: Minimum inhibitory concentration (MIC), CA
Method in brief: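 CLSI broth microdilution in Sabouraud liquid medium, with test compound two-fold serially diluted from 512 to 0.25. Fungal broth culture grown 24 h at 35 °C to 0.5 McFarland turbidity, then adjusted with sterile solution to a final […] inoculum. MIC expressed in µg/mL.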

[8] = system: Aspergillus fumigatus (NCIM 2081); assay: MIC, broth microdilution; type: cell-based; conditions: NCIM2081, read-out: Minimum inhibitory concentration (MIC), AF
Method in brief: as §3

[9] = system: Cryptococcus neoformans (ATCC 9011); assay: MIC, broth microdilution; type: cell-based; conditions: ATCC9011, read-out: Minimum inhibitory concentration (MIC), CN
Method in brief: as §3

[10] = system: Escherichia coli (ATCC 8739); assay: Agar disk diffusion, inhibition zone; type: cell-based; conditions: 100 µg/8 mm disc, triplicate, mean ± SD
Method in brief: (§4)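 Agar disk diffusion on Mueller-Hinton agar plates seeded with a standard bacterial suspension. Test compound stock in DMSO, diluted with distilled water; 8 mm sterile filter-paper discs soaked in the solution. Ampicillin was the reference. Plates incubated at 35 °C for 24 h, in triplicate. Read-out is the average inhibition-zone diameter (mm) around each disc.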

[11] = system: Pseudomonas aeruginosa (MCCB 0035); assay: Agar disk diffusion, inhibition zone; type: cell-based; conditions: 100 µg/8 mm disc, triplicate, mean ± SD
[12] = system: Salmonella typhimurium (NCIM-2501); assay: Agar disk diffusion, inhibition zone; type: cell-based; conditions: 100 µg/8 mm disc, triplicate, mean ± SD
[13] = system: Klebsiella aerogenes (NCIM-2098); assay: Agar disk diffusion, inhibition zone; type: cell-based; conditions: 100 µg/8 mm disc, triplicate, mean ± SD
[14] = system: Staphylococcus aureus (ATCC 29213); assay: Agar disk diffusion, inhibition zone; type: cell-based; conditions: 100 µg/8 mm disc, triplicate, mean ± SD
Method in brief: as §4

[15] = system: Bacillus cereus (NCIM-2458); assay: Agar disk diffusion, inhibition zone; type: cell-based; conditions: 100 µg/8 mm disc, triplicate, mean ± SD
[16] = system: Lactobacillus casei (NCIM-2651); assay: Agar disk diffusion, inhibition zone; type: cell-based; conditions: 100 µg/8 mm disc, triplicate, mean ± SD
[17] = system: Streptococcus pneumonia (ATCC 49619); assay: Agar disk diffusion, inhibition zone; type: cell-based; conditions: 100 µg/8 mm disc, triplicate, mean ± SD
[18] = system: Aspergillus niger (NCIM 2191); assay: Agar disk diffusion, inhibition zone; type: cell-based; conditions: 100 µg/8 mm disc, triplicate, mean ± SD
Method in brief: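 For the fungal strain, discs soaked in test compound solution (DMSO stock diluted with distilled water) sat on seeded Mueller-Hinton agar. Clotrimazole was the reference. Incubation ran 48 h at 35 °C, in triplicate. Zone of growth inhibition recorded in mm as the mean diameter around each disc.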

[19] = system: Candida albicans (NCIM 2087); assay: Agar disk diffusion, inhibition zone; type: cell-based; conditions: 100 µg/8 mm disc, triplicate, mean ± SD
[20] = system: Aspergillus fumigatus (NCIM 2081); assay: Agar disk diffusion, inhibition zone; type: cell-based; conditions: 100 µg/8 mm disc, triplicate, mean ± SD
[21] = system: Cryptococcus neoformans (ATCC 9011); assay: Agar disk diffusion, inhibition zone; type: cell-based; conditions: 100 µg/8 mm disc, triplicate, mean ± SD
Vaccinia virus = assay: microbe, parasite or virus in culture; type: cell-based; conditions: Orthopoxvirus vaccinia, HEL, read-out: Antiviral EC50, Vaccinia virus
Adeno virus-2 = assay: CPE reduction assay in HEL cells; type: cell-based; conditions: read-out: Antiviral EC50, Adeno virus-2
Human Coronavirus (229E) = assay: CPE reduction assay in HEL cells; type: cell-based; conditions: read-out: Antiviral EC50, Human Coronavirus (229E)
Para-influenza-3 virus = assay: CPE reduction assay in Vero cells; type: cell-based, Parainfluenza-3 virus; conditions: Vero, read-out: Antiviral EC50, Para-influenza-3 virus
Reovirus-1 = assay: CPE reduction assay in Vero cells; type: cell-based; conditions: read-out: Antiviral EC50, Reovirus-1
Sindbis virus = assay: CPE reduction assay in Vero cells; type: cell-based; conditions: read-out: Antiviral EC50, Sindbis virus
Coxsackie virus B4 = assay: CPE reduction assay in Vero cells; type: cell-based; conditions: Enterovirus B, read-out: Antiviral EC50, Coxsackie virus B4
Punta Toro virus = assay: CPE reduction assay in Vero cells; type: cell-based; conditions: read-out: Antiviral EC50, Punta Toro virus
Yellow Fever virus = assay: microbe, parasite or virus in culture; type: cell-based; conditions: Yellow fever virus, Vero, read-out: Antiviral EC50, Yellow Fever virus
[22] = system: Influenza A/H1N1 A/Ned/378/05; assay: CPE reduction assay in MDCK cells; type: cell-based; conditions: Influenza A virus
[23] = system: Influenza A/H3N2 A/HK/7/87; assay: CPE reduction assay in MDCK cells; type: cell-based; conditions: Influenza A virus
Influenza B B/Ned/537/05 = assay: CPE reduction assay in MDCK cells; type: cell-based; conditions: Influenza B virus, read-out: Antiviral EC50, Influenza B B/Ned/537/05, MTS
[24] = system: Human embryonic lung (HEL) cells; conditions: HEL cell cultures; microscopically detectable alteration of normal cell morphology
Vero cells = conditions: Vero cell cultures; microscopically detectable alteration of normal cell morphology
[25] = system: Madin Darby canine kidney (MDCK) cells; conditions: dog
MT4 cells = conditions: MT4 cell cultures; colorimetric MTT cell viability assay
[26] = read-out: Antiviral EC50, Influenza A/H1N1 A/Ned/378/05, MTS
[27] = read-out: Antiviral EC50, Influenza A/H1N1 A/Ned/378/05, visual CPE score
[28] = read-out: Antiviral EC50, Influenza A/H3N2 A/HK/7/87, MTS
[29] = read-out: Antiviral EC50, Influenza A/H3N2 A/HK/7/87, visual CPE score

Row | SMILES | MIC [1] [µg/mL] | MIC [2] [µg/mL] | MIC [3] [µg/mL] | MIC [4] [µg/mL] | MIC [5] [µg/mL] | MIC [6] [µg/mL] | MIC [7] [µg/mL] | MIC [8] [µg/mL] | MIC [9] [µg/mL] | Diameter of growth inhibition zone, EC [10] [mm] | Diameter of growth inhibition zone, PA [11] [mm] | Diameter of growth inhibition zone, ST [12] [mm] | Diameter of growth inhibition zone, KA [13] [mm] | Diameter of growth inhibition zone, SA [14] [mm] | Diameter of growth inhibition zone, BC [15] [mm] | Diameter of growth inhibition zone, LC [16] [mm] | Diameter of growth inhibition zone, SP [17] [mm] | Diameter of growth inhibition zone, AN [18] [mm] | Diameter of growth inhibition zone, CA [19] [mm] | Diameter of growth inhibition zone, AF [20] [mm] | other results
1 | Cc1ccc(S(=O)(=O)N2C(=O)CSC2c2ccccc2Cl)cc1 (stereo not drawn) [5e, 2-(2-Chlorophenyl)-3-[(4-methylphenyl)sulfonyl]-1,3-thiazolidin-4-one] | 16 (≈ 43.5 µM) | 32 (≈ 87 µM) | 32 (≈ 87 µM) | 64 (≈ 174 µM) | 64 (≈ 174 µM) | 32 (≈ 87 µM) | 32 (≈ 87 µM) | 64 (≈ 174 µM) | 16 (≈ 43.5 µM) | 19 ± 0.69 | 18 ± 0.55 | 10 ± 0.72 | 12 ± 0.5 | 17 ± 3.6 | 10 ± 0.7 | 14 ± 0.3 | 10 ± 1.32 | 10.2 ± 0.9 | 10.8 ± 1.5 | 9.6 ± 1.2 | Diameter of growth inhibition zone, CN [21]: 12 ± 0.9 mm; EC50 (Vaccinia virus): > 100 µM; EC50 (Adeno virus-2): > 100 µM; EC50 (Human Coronavirus (229E)): > 100 µM; EC50 (Para-influenza-3 virus): > 100 µM; EC50 (Reovirus-1): > 100 µM; EC50 (Sindbis virus): > 100 µM; EC50 (Coxsackie virus B4): > 100 µM; EC50 (Punta Toro virus): > 100 µM; EC50 (Yellow Fever virus): > 100 µM; EC50 [22, 26]: > 100 µM; EC50 [22, 27]: > 100 µM; EC50 [23, 28]: > 100 µM; EC50 [23, 29]: > 100 µM; EC50 (Influenza B B/Ned/537/05): > 100 µM; Minimum cytotoxic conc. [24]: >100 µM; Minimum cytotoxic conc. (Vero cells): >100 µM; Cytotoxicity, Minimum cytotoxic conc. [25]: >100 µM; Minimum cytotoxic conc. (MT4 cells): >125 µM
2 | Cc1ccc(S(=O)(=O)N2C(=O)CSC2c2ccc(Cl)cc2)cc1 (stereo not drawn) [5g, 2-(4-Chlorophenyl)-3-[(4-methylphenyl)sulfonyl]-1,3-thiazolidin-4-one] | 4 (≈ 10.9 µM) | 8 (≈ 21.7 µM) | 32 (≈ 87 µM) | 4 (≈ 10.9 µM) | 8 (≈ 21.7 µM) | 8 (≈ 21.7 µM) | 8 (≈ 21.7 µM) | 16 (≈ 43.5 µM) | 16 (≈ 43.5 µM) | 23 ± 0.32 | 24 ± 1.5 | 12 ± 0.9 | 12 ± 0.12 | 22 ± 0.63 | 18 ± 0.33 | 14 ± 0.4 | 12 ± 1.43 | 18 ± 1.1 | 20 ± 1.5 | 13 ± 0.63 | Diameter of growth inhibition zone, CN [21]: 12 ± 1.8 mm; EC50 (Vaccinia virus): > 100 µM; EC50 (Adeno virus-2): > 100 µM; EC50 (Human Coronavirus (229E)): > 100 µM; EC50 (Para-influenza-3 virus): > 100 µM; EC50 (Reovirus-1): > 100 µM; EC50 (Sindbis virus): > 100 µM; EC50 (Coxsackie virus B4): > 100 µM; EC50 (Punta Toro virus): > 100 µM; EC50 (Yellow Fever virus): > 100 µM; EC50 [22, 26]: > 100 µM; EC50 [22, 27]: > 100 µM; EC50 [23, 28]: > 100 µM; EC50 [23, 29]: > 100 µM; EC50 (Influenza B B/Ned/537/05): > 100 µM; Minimum cytotoxic conc. [24]: >100 µM; Minimum cytotoxic conc. (Vero cells): >100 µM; Cytotoxicity, Minimum cytotoxic conc. [25]: >100 µM; Minimum cytotoxic conc. (MT4 cells): >125 µM
